Experimental data: the RNAGym collection of RNA variant scans (doi:10.1038/s41586-018-0170-7)

B1: tRNA (parent)
chain: GUUCCGUUGGCGUAAUGGUAACGCGUCUCCCUCCUAAGGAGAAGACUGCGGGUUCGAGUCCCGUACGGAACG

Variants of: B1
Assay: yeast fitness, log relative to wild type (ln ratio); higher = fitter; tRNA-Arg(CCU), competitive growth, 37 C, 1 M NaCl
In short: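 Fitness is the natural log of each genotype's generations divided by the wild type's. Generations were derived as OD-scaled log2 output/input frequency from 125 bp paired-end Illumina counts, weighting replicates by inverse variance. Pools of the tRNA-Arg(CCU) variant library, on a HIS3 centromeric plasmid in BY4742 lacking the chromosomal gene, grew ~6.5 generations (~26.5 h) in SC-HIS 1M NaCl at 37 °C after 4 generations in SC-HIS at 30 °C.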

Variant | yeast fitness (ln)
U2C C46U C66A A70G | -0.0556
U2C C46U C66A A70U | 0.075
U2C C27U A43C C46U A69G | -0.0409
G1A U2G G6U C46U C66A C71U | -0.179
U2C C27U C66U A70U C71U | -0.324
U2C A43C A69G C71U | -0.138
G1A U2G G6U C46U C66A A70G C71U | -0.511
U2C A43C C46U C66U A69G A70G C71U | -0.315
G1A U2G G6U C27U C66A A69G A70G C71U | -0.408
G1A U2G G6U C46U C66A A69G A70U | -0.0992
U2C A43C C66U A69G A70G C71U | -0.23
U2C C27U A43C C46U A70U C71U | -0.0649
U2C C27U A43C C46U C66A C71U | -0.132
U2C A69G A70G | -0.0175
U2C A69G A70U | -0.117
U2C A43C C46U C66A A69G A70U | -0.0111
U2C A43C C46U C66A A69G A70G | -0.15
G1A U2G G6U C46U A69G C71U | -0.3
U2C A70G C71U | -0.013
U2C A43C | -0.0265
U2C C27U A43C C66U | -0.15

Variant | yeast fitness (ln)
U2C C27U A43C C66A | -0.155
U2C C46U C66A A69G A70G | -0.0391
U2C C46U C71U | -0.069
U2C C27U A43C A69G A70U | -0.136
U2C C27U A43C A69G A70G | -0.0551
U2C C27U A43C C46U A70G | -0.0098
U2C C27U A43C C46U A70U | -0.14
U2C A43C C46U C66U A70G C71U | -0.152
G1A U2G G6U C46U C66U A69G A70G | -0.347
G1A U2G G6U C46U C66U A69G A70U | -0.288
U2C A70U | -0.0103
U2C A70G | 0.00112
G1A U2G G6U C66U C71U | -0.249
U2C C27U A70U | -0.0757
U2C C27U A70G | -0.0415
U2C C27U C46U A69G A70G C71U | -0.0348
G1A U2G G6U C27U C66U A69G A70G C71U | -0.446
U2C C46U | 0.0244
G1A U2G G6U C27U C46U C66A C71U | -0.175
U2C A43C C46U C66U A70U | -0.0497
U2C A43C C46U C66U A70G | -0.0311

Variant | yeast fitness (ln)
U2C C27U C46U A70G C71U | -0.0224
U2C C27U A43C C46U C66U A70G C71U | -0.406
G1A U2G G6U C66U A70U C71U | -0.351
U2C C27U A43C C46U A69G C71U | -0.118
G1A U2G G6U C27U C46U C66A A69G A70U C71U | -0.513
U2C A43C C46U C66A A69G A70G C71U | -0.097
U2C C27U A43C C46U C66U A69G A70U | -0.259
U2C C27U A43C C46U C66U A69G A70G | -0.303
U2C A43C C66U A70U | -0.0776
U2C A43C C66U A70G | -0.0636
G1A U2G G6U C46U C66U | -0.14
G1A U2G G6U C46U C66A | -0.122
U2C | 0.0175
U2C C66A A70G C71U | -0.196
U2C A43C C46U A69G A70G | -0.0147
U2C A43C C46U A69G A70U | -0.144
U2C C27U A43C C46U C66A A70G C71U | -0.105
U2C A43C C46U C66U A69G C71U | -0.25
G1A U2G G6U C27U C46U C66U A70U | -0.236
G1A U2G G6U C27U C46U C66U A70G | -0.437
U2C C27U A43C C46U A70G C71U | -0.00986

Variant | yeast fitness (ln)
U2C C27U A69G | -0.23
U2C A43C C46U C66A A70G | -0.058
U2C A43C C46U C66A A70U | -0.0333
G1A U2G G6U C66U A70G C71U | -0.264
G1A U2G G6U C66U A69G A70U C71U | -0.553
U2C C27U C46U C66U C71U | -0.132
G1A U2G G6U C46U A69G A70G | -0.247
G1A U2G G6U C46U A69G A70U | -0.211
U2C A43C C66A A69G A70U C71U | -0.368
U2C A43C C46U A69G A70G C71U | -0.00607
U2C C27U A43C C46U C66A | -0.0384
U2C C27U A43C C46U C66U | -0.0652
G1A U2G G6U C27U C66A A70U C71U | -0.168
U2C A43C C46U A70G | -0.00469
U2C A43C C46U A70U | -0.0182
U2C C27U A43C C66A A70G C71U | -0.111
U2C C46U C66U A69G A70U C71U | -0.359
U2C C46U C66U A69G | -0.224
U2C A43C C66A C71U | -0.169
G1A U2G G6U C27U C46U C66U A69G A70U | -0.339
G1A U2G G6U C27U C46U C66U A69G A70G | -0.308
